For orientation: Ki means a dissociation constant, usually derived from enzyme kinetics or from competition with a known ligand.

This is an account of results in ChEMBL document CHEMBL1129078, “3-(2-Benzofuranyl)quinuclidin-2-ene derivatives: novel muscarinic antagonists” (J Med Chem, 1996).

In experiment [1] the target is Muscarinic acetylcholine receptor. The experiment can be described thus: Receptor binding affinity (Ki) for Muscarinic acetylcholine receptor (heart)was determined by competition radioligand -[3H]- QNB binding assay. It is filed as protein assay, Cavia porcellus. In outline: (§1)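 Guinea pig hearts dissected in Krebs-Henseleit pH 7.4 with 1 mM PMSF, Polytron-homogenized in ice-cold 50 mM phosphate/PMSF buffer pH 7.4, ≤0.3 mg/mL protein. Competition against 2 nM (−)-[3H]QNB, triplicates at 25 °C for 80 min, 10 µM atropine nonspecific. Centrifugation, scintillation counting of pellets. Graphical IC50 to Ki by the Jacobs method; means ± SEM, 2–3 experiments.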

Experiment [2] has the same target. The experiment can be described thus: Receptor binding affinity (Ki) for Muscarinic acetylcholine receptor (parotid glands) was determined by competition radioligand -[3H]- QNB binding assay. It is filed as protein assay, Cavia porcellus. In outline:
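Guinea pig parotid glands dissected in Krebs-Henseleit pH 7.4 with 1 mM PMSF, Polytron-homogenized in ice-cold 50 mM phosphate/PMSF pH 7.4, ≤0.3 mg/mL protein. Displacement of 2 nM (−)-[3H]QNB, triplicates at 25 °C for 210 min, 10 µM atropine for nonspecific binding. Centrifugation, then pellet scintillation counting.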

The target is the same in experiment [3]. The experiment can be described thus: Receptor binding affinity (Ki) against Muscarinic acetylcholine receptor (cerebral cortex) was determined by competition radioligand -[3H]- QNB binding assay. It is filed as tissue-based, Cavia porcellus. In outline:
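Guinea pig cerebral cortex homogenized (Potter-Elvehjem) in ice-cold 50 mM Na/K phosphate buffer pH 7.4 with 1 mM PMSF, ≤0.3 mg/mL protein. Competition with (−)-[3H]QNB (2 nM final), triplicates incubated at 25 °C for 80 min, nonspecific binding with 10 µM atropine. Ended by centrifugation; pellets counted by scintillation.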

Experiment [4] has the same target. The experiment is described as follows: Receptor binding affinity against Muscarinic acetylcholine receptor from guinea pig heart was determined using [3H]- QNB as radioligand. It is filed as protein assay, Cavia porcellus. A digest of the protocol:
as §1

For experiment [5] the target is unchanged. The experiment can be described thus: Receptor binding affinity against Muscarinic acetylcholine receptor from guinea pig cerebral cortex was determined using [3H]- QNB as radioligand. It is filed as tissue-based, Cavia porcellus. In outline: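 Guinea pig cerebral cortex homogenized (Potter-Elvehjem) in ice-cold 50 mM Na/K phosphate buffer pH 7.4 with 1 mM PMSF, ≤0.3 mg/mL protein. Competition with (−)-[3H]QNB (2 nM final), triplicates incubated at 25 °C for 80 min, nonspecific binding with 10 µM atropine. Ended by centrifugation; pellets counted by scintillation. IC50 read graphically, converted to Ki by the Jacobs method; means ± SEM of 2–3 experiments.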

For experiment [6] the target is unchanged. The experiment is described as follows: Receptor binding affinity against Muscarinic acetylcholine receptor from guinea pig parotid gland was determined using [3H]- QNB as radioligand. It is filed as protein assay, Cavia porcellus. In outline: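 Guinea pig parotid glands dissected in Krebs-Henseleit pH 7.4 with 1 mM PMSF, Polytron-homogenized in ice-cold 50 mM phosphate/PMSF pH 7.4, ≤0.3 mg/mL protein. Displacement of 2 nM (−)-[3H]QNB, triplicates at 25 °C for 210 min, 10 µM atropine for nonspecific binding. Centrifugation, then pellet scintillation counting. Ki from graphical IC50 via the Jacobs correction; means ± SEM of 2–3 experiments.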

Experiment [7] has the same target. The experiment is described as follows: Receptor binding affinity against Muscarinic acetylcholine receptor from guinea pig urinary bladder was determined using [3H]- QNB as radioligand. It is filed as protein assay, Cavia porcellus. A digest of the protocol:
(§2)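 Guinea pig urinary bladder dissected in PMSF-containing Krebs-Henseleit pH 7.4 and Polytron-homogenized in ice-cold 50 mM phosphate buffer pH 7.4 with 1 mM PMSF (≤0.3 mg/mL protein). Competition against 2 nM (−)-[3H]QNB; triplicates at 25 °C for 60 min; 10 µM atropine defines nonspecific binding. Pellets from centrifugation were scintillation counted. IC50 taken graphically, Ki by the Jacobs method; means ± SEM, 2–3 experiments.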

The species named for experiment [8] is Cavia porcellus. The experiment can be described thus: Antimuscarinic potency using isolated guinea pig urinary bladder. It is filed as functional. A digest of the protocol: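 Male guinea pigs (~300 g) killed and exsanguinated; urinary bladder smooth muscle strips mounted in 37 °C Krebs-Henseleit baths (pH 7.4, carbogen), ~5 mN resting tension, isometric tension recorded. A control cumulative carbachol curve was run, then washout, ≥15 min rest, and 60 min with a fixed antagonist concentration before a second curve. Dose ratio from graphical EC50s; KB = [A]/(r − 1).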

Experiment [9] concerns the target Muscarinic acetylcholine receptor. The experiment can be described thus: Receptor binding affinity (Ki) for Muscarinic acetylcholine receptor (urinary bladder) was determined by competition radioligand -[3H]- QNB binding assay. It is filed as protein assay, Cavia porcellus. A digest of the protocol: as §2

On to `N#Cc1ccc2oc(C3=CN4CCC3CC4)cc2c1`, for which the values for the Ki in experiment [1], in experiment [2] and in experiment [3] were 160 nM, 236 nM and 60 nM, respectively.
With `OCc1ccc2oc(C3=CN4CCC3CC4)cc2c1`, the Ki came out at 1840 nM in experiment [4], 1400 nM in experiment [5], 10700 nM in experiment [6] and 2900 nM in experiment [7]. The compound further showed a Kb in experiment [8] of 13400 nM.
On to `Cc1c(C2=CN3CCC2CC3)oc2ccccc12`, for which the Ki is recorded as 77.8 nM in experiment [1], 204 nM in [2] and 25.3 nM in experiment [3].
For `Fc1ccc2oc(C3=CN4CCC3CC4)cc2c1`, the Ki turned out to be 34 nM in experiment [4], 6.3 nM in experiment [5], 30 nM in experiment [6] and 37 nM in experiment [7].
In the case of `O=Cc1cccc2cc(C3=CN4CCC3CC4)oc12`, the Ki in experiment [1] amounted to 1612 nM; in experiment [2] it was 3023 nM; in [9], 1700 nM; in experiment [3], 648 nM.
In the case of `Brc1c(C2=CN3CCC2CC3)oc2ccccc12`, the Ki in experiment [1] was found to be 106 nM; in experiment [2], 161 nM; in [9] it was 116 nM; in [3] it was 40 nM.
On to `C1=C(c2cc3cc(-c4ccccc4)ccc3o2)C2CCN1CC2`, for which the Ki in experiment [1] turned out to be 376 nM; in experiment [2], 410 nM; in experiment [9], 332 nM; in [3], 289 nM.
As for `C1=C(c2cc3ncccc3o2)C2CCN1CC2`, the inhibitory constant (Ki) was determined as 61 nM in experiment [4], 21 nM in experiment [5], 110 nM in experiment [6] and 83 nM in [7].
In the case of `Nc1ccc2oc(C3=CN4CCC3CC4)cc2c1`, the Ki worked out at 837 nM in experiment [4], 212 nM in [5] and 683 nM in experiment [6].
On to `Cc1ccc2oc(C3=CN4CCC3CC4)cc2c1`, for which the Ki in experiment [1] was found to be 238 nM; in experiment [2], 295 nM; in experiment [9], 364 nM; in [3], 116 nM.
The corresponding values for `O=Cc1ccc2oc(C3=CN4CCC3CC4)cc2c1` are 920 nM, 1571 nM, 1300 nM and 364 nM.
In the case of `Brc1cccc2cc(C3=CN4CCC3CC4)oc12`, the Ki in experiment [1] worked out at 44 nM; in experiment [2], 216 nM; in experiment [9], 97 nM; in [3], 15 nM. The same compound showed a Kb in experiment [8] of 123 nM.
With `Brc1ccc2oc(C3=CN4CCC3CC4)cc2c1`, the Ki in experiment [1] was 86 nM; in experiment [2], 109 nM; in experiment [9], 156 nM; in experiment [3] it was 39 nM. The compound also had a Kb in [8] of 178 nM.
As for `N#Cc1cc(I)c2oc(C3=CN4CCC3CC4)cc2c1`, the inhibition constant (Ki) in experiment [5] was 440 nM.
For the compound `OCc1cc(I)cc2cc(C3=CN4CCC3CC4)oc12`, the inhibition constant (Ki) in [4] was 1100 nM; in [5], 480 nM; in [6] it was 2700 nM; in experiment [7], 2460 nM.
As for `COc1cc(C=O)cc2cc(C3=CN4CCC3CC4)oc12`, the Ki in [1] is 2040 nM; in experiment [2] it was 7600 nM; in experiment [9], 3900 nM; in experiment [3], 1170 nM.
Regarding `C1=C(c2oc3ccccc3c2-c2ccccc2)C2CCN1CC2`, the Ki in experiment [1] turned out to be 72 nM; in experiment [2], 56 nM; in experiment [9], 107 nM; in [3], 20 nM. In addition, the Kb in [8] turned out to be 148 nM.
Consider `C1=C(c2cc3cccc(-c4ccccc4)c3o2)C2CCN1CC2`, for which the inhibition constant Ki in experiment [1] amounted to 260 nM; in [2], 410 nM; in experiment [9], 330 nM; in experiment [3], 135 nM.
In the case of `OCc1cc(I)c2oc(C3=CN4CCC3CC4)cc2c1`, the Ki in [4] was 462 nM; in experiment [5], 197 nM; in experiment [6] it was 970 nM; in [7], 802 nM.
As to `OCc1cccc2cc(C3=CN4CCC3CC4)oc12`, the Ki in experiment [4] turned out to be 1360 nM; in experiment [5], 330 nM; in experiment [6], 1024 nM; in experiment [7] it was 2000 nM.
Turning to `Cc1cccc2cc(C3=CN4CCC3CC4)oc12`, the Ki in [1] came to 76 nM; in experiment [2], 76 nM; in [3] it was 25 nM.
Turning to `O=[N+]([O-])c1cc(I)c2oc(C3=CN4CCC3CC4)cc2c1`, the Ki in experiment [4] is given as 1900 nM; in experiment [5] it was more than 150 nM; in experiment [6], more than 1000 nM; in [7], 1600 nM.
For `O=Cc1cc(I)c2oc(C3=CN4CCC3CC4)cc2c1`, the Ki is listed as 517 nM in experiment [1], 1300 nM in [2], 1000 nM in experiment [9] and 221 nM in [3].
Turning to `COc1cc(CO)cc2cc(C3=CN4CCC3CC4)oc12`, the inhibitory constant (Ki) in [4] was found to be 5400 nM; in [5], 3665 nM; in experiment [6], 20000 nM; in experiment [7], 9400 nM. Further, the Kb in [8] was 10000 nM.
As to `O=Cc1cc(I)cc2cc(C3=CN4CCC3CC4)oc12`, the Ki in [1] was 314 nM; in [2], 2300 nM; in experiment [9], 600 nM; in [3], 358 nM.
In the case of `O=[N+]([O-])c1ccc2oc(C3=CN4CCC3CC4)cc2c1`, the Ki is reported as 460 nM in experiment [4], 139 nM in experiment [5] and 515 nM in experiment [6].
